Calb FLC: affects C. albicans growth with fluconazole | C. albicans CaCi-2 (fluconazole-resistant clinical isolate) + fluconazole, Alamar Blue growth, 48 h | growth inhibition, % (no concentration beside the values) | 0.57% of 300,000 active | AID 1979;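 active = growth inhibition above about 58% in most replicates, limit read from the data, passing the limit was not always enough; inconclusive = exactly half the replicates above a set limit; inactive = most replicates below a set limit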;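 note: all wells also contain fluconazole at 8 µg/ml as a sub-toxic cotreatment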
Mdm2 MdmX PPI: disrupts the human Mdm2-MdmX interaction; 3% of 330,000 active; SaOS-2 split-luciferase Mdm2/MdmX complementation, luminescence; O15151+Q00987; AID 485346; inhibition, % at 8 µM;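 active = inhibition of at least 50% at 8 µM in the primary screen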
Target sequence (O15151 whole entry, looked up): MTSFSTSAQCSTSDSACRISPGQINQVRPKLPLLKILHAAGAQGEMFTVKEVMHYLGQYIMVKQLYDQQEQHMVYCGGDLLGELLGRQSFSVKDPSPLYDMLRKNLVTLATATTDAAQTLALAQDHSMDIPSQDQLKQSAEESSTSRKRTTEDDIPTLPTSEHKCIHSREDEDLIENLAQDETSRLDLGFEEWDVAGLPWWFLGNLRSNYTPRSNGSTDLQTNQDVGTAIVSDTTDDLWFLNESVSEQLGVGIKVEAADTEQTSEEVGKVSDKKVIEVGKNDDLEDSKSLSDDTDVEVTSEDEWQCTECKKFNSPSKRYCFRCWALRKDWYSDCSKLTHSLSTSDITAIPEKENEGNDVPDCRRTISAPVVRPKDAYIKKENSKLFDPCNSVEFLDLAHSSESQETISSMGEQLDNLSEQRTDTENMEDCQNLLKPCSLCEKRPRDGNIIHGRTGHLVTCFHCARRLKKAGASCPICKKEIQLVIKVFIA
Target sequence (Q00987 whole entry, looked up): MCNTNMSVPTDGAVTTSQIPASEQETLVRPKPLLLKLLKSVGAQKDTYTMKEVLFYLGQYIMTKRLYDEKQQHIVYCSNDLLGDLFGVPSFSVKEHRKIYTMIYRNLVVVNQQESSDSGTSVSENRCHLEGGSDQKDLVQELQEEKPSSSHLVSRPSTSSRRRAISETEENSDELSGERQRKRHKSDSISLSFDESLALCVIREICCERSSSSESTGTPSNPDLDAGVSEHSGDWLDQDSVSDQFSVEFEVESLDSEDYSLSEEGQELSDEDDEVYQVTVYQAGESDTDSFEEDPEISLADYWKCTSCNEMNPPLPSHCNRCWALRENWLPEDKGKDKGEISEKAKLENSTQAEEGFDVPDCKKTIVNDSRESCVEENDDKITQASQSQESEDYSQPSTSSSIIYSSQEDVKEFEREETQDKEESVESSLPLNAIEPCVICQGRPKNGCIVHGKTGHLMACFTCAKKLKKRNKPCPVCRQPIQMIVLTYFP
SKKanGAS inh: blocks kanamycin growth of S. pyogenes SKKanGAS strain; inhibition, % at 7.5 µM; BacTiter-Glo, 6 h; 1.3% of 300,000 active;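 active = mean replicate score, as percent of positive control median, at least 50; inconclusive = mean below 50 but one replicate at or above 50; inactive = mean and every replicate below 50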;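 note: strain carries kanamycin resistance gene driven by streptokinase promoter and grows in 40 µg/ml kanamycin; loss of luminescence reflects streptokinase promoter inhibition or plain growth inhibition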
T cruzi repl: blocks replication of Trypanosoma cruzi | AID 1885 | T. cruzi beta-gal in NIH3T3, luminescence, 90 h | 1.4% of 300,000 active | inhibition, % (concentration not given with the values);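 active = mean inhibition across valid replicates above about 55%, limit read from the data; inconclusive = mean below that limit but half or more replicates reach it; inactive = mean below it, under half of replicates reach it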;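 note: signal also drops with host cell toxicity which is not excluded here; higher percent means less beta-gal luminescence so fewer parasites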
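System – NIH/3T3 host cells with β-galactosidase reporter T. cruzi · Doses – single 50 nL compound addition per well in DMSO · Reagent – 5000 T. cruzi trypomastigotes/well · Medium – Low-serum DMEM with 2% FBS · Timing – ≥90 h infection period, 3 h prior cell attachment · Evaluation – parasite load inhibition, % · Technique – GalScreen luminescence, 60 min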
CSC inhib: cancer stem cell inhibition | inhibition, % at 7.5 µM | 1.1% of 300,000 active | cancer stem cell-like cells viability, luminescence; in the data active = inhibition above about 75%; inconclusive = no clear call, values can overlap the other calls; tested in HMLE shEcad cells
Beta apoptosis: blocks beta cell apoptosis. INS-1E cytokine-induced death, ATP luminescence, 48 h; percent of positive-control rescue, neutral wells zero. protection from apoptosis, % (concentration not given with the values). 0.8% of 300,000 active;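 active = Every replicate reaches about 75%, or at least half do and their mean reaches it too, limit read from the data; inconclusive = At least half of replicates reach the limit but their mean does not; inactive = Under half of replicates reach the limit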;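 note: higher means more ATP so stronger rescue from cytokine killing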
Mdm2-MdmX conf: confirmation of human Mdm2/MdmX interaction inhibitors; AID 489028; shares compounds with Mdm2 MdmX PPI; Mdm2-MdmX binding, luminescent assay; inhibition, % at 8 µM; 55% of 10,000 active; in the data active = inhibition above about 40%
FLuc counter: full-length luciferase inhibition in Mdm2/MdmX counter-screen | shares compounds with Mdm2 MdmX PPI | SaOS-2 full-length luciferase counterscreen, luminescence | inhibition, % at 8 µM | 77% of 6,200 active | AID 504607;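 active = mean inhibition at 8 µM reaching about 37%, which flags the compound as non-specific, limit read from the data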;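 note: p53-null SaOS-2 cells with luciferase driven by a doxycycline-inducible promoter; compound on cells about two nights before reading with doxycycline added after day one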
Large screens that a line does not name were inactive (follow-up assays come after a bar, where shown); ! = a repeat was not active. Shown are actives, neighbours in structure and some others; about 5.7% of the full set was active somewhere.

CCN(CC)C(=O)[C@H]1CC(CC(=O)NC/C=C(\C)CCC=C(C)C)C(=O)N2CCc3c([nH]c4ccc(OC)cc34)[C@]12C (some centres not stated)	Mdm2 MdmX PPI 87 (no result: Calb FLC, SKKanGAS inh, T cruzi repl, CSC inhib, Beta apoptosis) | Mdm2-MdmX conf 45 | FLuc counter 59
COc1ccccc1-n1c2nc3ccccc3nc2c2c(=O)n(-c3cc(C)cc(C)c3)cnc21	none
COCCN=C1N[C@@H](c2ccccc2)C(C(=O)OC)=C(C)N1Cc1ccccc1	none
O=C(Sc1ccc(Cl)cc1)c1cccc(Cn2cc(C(F)(F)F)ccc2=O)c1	none
Cc1nc(NC(=O)CSc2nc3cccnc3n2Cc2ccccc2)sc1C	Mdm2 MdmX PPI 78 (no result: CSC inhib) | Mdm2-MdmX conf inactive
Cc1ccc(Cl)cc1N1CCN(Cc2cc(=O)n3ccsc3n2)CC1	none (no result: CSC inhib)
Cc1ncc(CO)c2c1Oc1nc(-c3ccccc3)nc(SCC(=O)N3CCOCC3)c1C2	none
CC1=C(C(=O)O)N2C(=O)C(NC(=O)c3nn(C)c(C)c3Cl)C2SC1 (configuration not stated)	none (no result: CSC inhib)
Cc1n[nH]c(C)c1N=Nc1cc(Cl)ccc1Cl	Mdm2 MdmX PPI 52 | Mdm2-MdmX conf inactive | FLuc counter 39
Clc1cc2cccnc2c2ncccc12	Mdm2 MdmX PPI 77, CSC inhib 121, Beta apoptosis 87 (no result: Calb FLC, SKKanGAS inh, T cruzi repl) | Mdm2-MdmX conf 81 | FLuc counter inactive
CCOc1ccccc1NC(=O)c1cccc(NC(=O)c2ccco2)c1	Mdm2 MdmX PPI 62.3 | Mdm2-MdmX conf 67.1 | FLuc counter 63.5
Cc1c([N+](=O)[O-])c2ccc(O)cc2n1-c1ccccc1	Mdm2 MdmX PPI 66 | Mdm2-MdmX conf 65 | FLuc counter inactive
COc1ccc(-c2csc(NC(=O)c3ccccc3NS(=O)(=O)c3ccc(C)cc3)n2)cc1	Mdm2 MdmX PPI 83, SKKanGAS inh 54 | Mdm2-MdmX conf 65 | FLuc counter 54
Oc1ccc(/C=N/Nc2nc(-c3ccc(Cl)cc3)cc(C(F)(F)F)n2)cc1	Mdm2 MdmX PPI 57, SKKanGAS inh inconclusive, CSC inhib 85 | Mdm2-MdmX conf inactive
Cc1ccccc1OCC(O)Cn1c(NCc2ccccc2)nc2c1c(=O)[nH]c(=O)n2C (configuration not stated)	none (no result: CSC inhib)
Cc1cc(S(=O)(=O)Nc2ccc3cn[nH]c3c2)c(C)cc1Cl	T cruzi repl inconclusive
Cc1cccc(/C=N/NC(=O)c2c(-c3ccccc3)noc2C)c1O	Mdm2 MdmX PPI 67, Beta apoptosis 92 | Mdm2-MdmX conf 69 | FLuc counter inactive
COc1ccc(/C=C2\SC(=S)N(CCCC(=O)NNC(=O)c3ccccc3O)C2=O)cc1	Mdm2 MdmX PPI 57 | Mdm2-MdmX conf 58 | FLuc counter 46
Cc1ccc(O)c(NC(=O)c2cc3nc4c(c(C(F)(F)F)n3n2)CCc2ccccc2-4)c1	Mdm2 MdmX PPI 80.4 | Mdm2-MdmX conf inactive | FLuc counter 79.6
N#C/C(=C(/O)c1ccc([N+](=O)[O-])s1)c1nc2ccccc2[nH]1	Mdm2 MdmX PPI 89, T cruzi repl 55 | Mdm2-MdmX conf 83 | FLuc counter 68
COc1ccc(NC(=O)c2cc3c(Cl)nc4ccccc4c3s2)cc1OC	none
CCOc1ccccc1C(=O)Nc1ccc2nc(N3CCN(c4ncccn4)CC3)cc(C)c2c1	Mdm2 MdmX PPI 96 (no result: Calb FLC, SKKanGAS inh, T cruzi repl) | Mdm2-MdmX conf 84 | FLuc counter 51
CC(=O)c1ccc(-c2ccc(C(=O)NC3CC(C)(C)NC(C)(C)C3)o2)cc1	none
CCOc1ccc(OCCC(=O)N(CC)CC(=O)Nc2c(F)cccc2F)cc1	none (no result: Calb FLC, SKKanGAS inh, T cruzi repl, CSC inhib)
COc1ccccc1NS(=O)(=O)c1ccc(Cl)c(NC(=S)NC(=O)C2CCCC2)c1	none
CCC(C)(C)c1ccc(OCCCC[n+]2cccc(C)c2C)c(C(C)(C)CC)c1	Calb FLC 109.4, Mdm2 MdmX PPI 100.2, CSC inhib 135.1, Beta apoptosis 117.0 | Mdm2-MdmX conf 98.5 | FLuc counter 53.0
CCN1C(=O)c2cccc3c(NC(=O)C4CCCCC4)ccc1c23	Mdm2 MdmX PPI 55 | Mdm2-MdmX conf inactive
CSc1nc2sc(-c3ccccc3)cc2c(=O)n1N	Mdm2 MdmX PPI 68 | Mdm2-MdmX conf 40 | FLuc counter 164
NS(=O)(=O)c1ccc(CNC(=O)c2cc(-c3ccccn3)nc3ccc(Cl)cc23)cc1	Mdm2 MdmX PPI 51 (no result: Beta apoptosis) | Mdm2-MdmX conf inactive
CC(C)[C@H](NC(=O)c1ccccc1Cl)C(=O)Nc1nc(-c2ccccn2)cs1	Mdm2 MdmX PPI 64, SKKanGAS inh 79, T cruzi repl 66 | Mdm2-MdmX conf 53 | FLuc counter inactive
COc1cc(OC)cc(C(=O)NNC(=O)c2ccccn2)c1	Mdm2 MdmX PPI 51 | Mdm2-MdmX conf 47 | FLuc counter 51
COc1cc(/C=C/C(=O)c2ccc([N+](=O)[O-])o2)ccc1O	Mdm2 MdmX PPI 100, SKKanGAS inh 72, T cruzi repl inconclusive, Beta apoptosis 115 | Mdm2-MdmX conf 100 | FLuc counter inactive
CCn1c(=O)c(C(=O)Nc2ccccc2F)c(O)c2ccccc21	none
O=C1C(=O)c2c(C(=O)c3ccccc3)coc2-c2ccccc21	Mdm2 MdmX PPI 100, T cruzi repl 58, Beta apoptosis 101 | Mdm2-MdmX conf inactive
COc1ccc(CNC(=O)CN2CCC(NC(=O)c3ccc(OC)cc3)CC2)cc1	none (no result: CSC inhib, Beta apoptosis)
Cc1oc2c(c1C(=O)c1ccccc1)C(=O)C(=O)c1ccccc1-2	Mdm2 MdmX PPI 97, CSC inhib 98, Beta apoptosis 104 | Mdm2-MdmX conf 72 | FLuc counter inactive
O=c1c2c3nc4ccccc4nc3n(/N=C/c3ccccn3)c2ncn1-c1ccccc1	Mdm2 MdmX PPI 73.9 | Mdm2-MdmX conf 49.4 | FLuc counter 54.6
COc1ccccc1/C=N/NC(=O)c1cccc(OC(F)(F)C(F)F)c1	none
CCOC(=O)N1CCc2c(sc(NC(=O)c3ccc(Cl)s3)c2C(N)=O)C1	Mdm2 MdmX PPI 55, CSC inhib 86 (no result: Calb FLC, SKKanGAS inh, T cruzi repl, Beta apoptosis) | Mdm2-MdmX conf inactive
CCCc1cc(=O)[nH]c(SCC(=O)Nc2c(C)n(C)n(-c3ccccc3)c2=O)n1	none (no result: Calb FLC, SKKanGAS inh, T cruzi repl)
O=C1c2ccccc2OC2(C=Cc3ccccc3O2)N1Cc1ccccc1 (configuration not stated)	Mdm2 MdmX PPI 54.2 (no result: CSC inhib) | Mdm2-MdmX conf 47.9 | FLuc counter 39.6
N#CC(C#N)=c1ccc2c(c1)N1C3=C(CCCC3)CC3CCCCC31N=2 (configuration not stated)	Mdm2 MdmX PPI 66.8 | Mdm2-MdmX conf 45.9 | FLuc counter 38.2
COC(=O)c1ccc2nc(Nc3nc4c(F)cc(F)cc4s3)sc2c1	Mdm2 MdmX PPI 88, SKKanGAS inh inconclusive | Mdm2-MdmX conf inactive
Nc1c(N(CCC2=CCCCC2)C(=O)COc2ccc(F)cc2)c(=O)[nH]c(=O)n1Cc1ccccc1	Mdm2 MdmX PPI 53, Beta apoptosis 97 (no result: Calb FLC, SKKanGAS inh, T cruzi repl) | Mdm2-MdmX conf inactive
CC(=O)c1ccc(OCC(=O)OCc2cc(-c3ccco3)on2)cc1	none (no result: Calb FLC, SKKanGAS inh, T cruzi repl)
COc1ccc(Cl)cc1NC(=O)Cn1nnc(C(=O)NCCc2ccc(OC)c(OC)c2)c1N	none
CC1CC1C(=O)Nc1ccc(S(=O)(=O)N2CCCCC2)cc1 (configuration not stated)	none (no result: Calb FLC, SKKanGAS inh, T cruzi repl, CSC inhib, Beta apoptosis)
CC(C)Cn1c(N)c(C(=O)CSc2n[nH]c(N)n2)c(=O)n(C)c1=O	none (no result: Calb FLC, SKKanGAS inh, T cruzi repl, CSC inhib)
COc1cccc(NC(=O)[C@H](NC(=O)[C@@H]2Cc3ccccc3CN2)c2ccccc2)c1	none
CC1CCCCC1NC(=O)c1nn(C)c2c1CS(=O)(=O)c1ccccc1-2 (configuration not stated)	none
